ChEMBL document CHEMBL3259603, “Antiprotozoal activity and DNA binding of N-substituted N-phenylbenzamide and 1,3-diphenylurea bisguanidines” (Eur J Med Chem, 2014)
Calls of active or inactive are those of the source. The calls are words filed in the database; no cut-off is given here.

Columns and labels:
[1] = Cytotoxicity against rat L6 cells; type: cell-based
Method in brief: (§1)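 Alamar blue-based viability assays were run on bloodstream T. b. rhodesiense STIB900 and on rat skeletal myoblast L6 cells. Podophyllotoxin was the reference drug for L6.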

[2] = system: Trypanosoma brucei rhodesiense; assay: Antimicrobial activity against bloodstream form of Trypanosoma brucei rhodesiense STIB900 infected in acute HAT NMRI mouse model assessed as mean day of relapse at 20 mg/kg, ip administered for 4 days; type: functional; settings: route intraperitoneal
Method in brief: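 Acute-stage mouse model infected with T. b. rhodesiense STIB900, in groups of four mice. Compound was formulated in 100% DMSO and diluted 10-fold in distilled water. It was given on four consecutive days from day 3 post-infection at 0.1 mL/10 g. Three infected mice were left untreated. Parasitaemia was checked in tail-blood smears up to day 60; relapse-free mice were counted as cured. Mean relapse day is the post-infection day of relapse.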

[3] = Selectivity index, ratio of CC50 for rat L6 cells to IC50 for Plasmodium falciparum NF54
[4] = system: Trypanosoma brucei rhodesiense; assay: Antimicrobial activity against trypomastigote stage of Trypanosoma brucei rhodesiense STIB900 infected in rat L6 cells after 96 hrs by Alamar Blue assay; type: functional, organism-based; settings: STIB900, L6, 96 h; method in brief: as §1
Plasmodium falciparum = assay: Antimicrobial activity against intraerythrocytic stage of Plasmodium falciparum NF54 infected in human erythrocytes by [3H]hypoxanthine incorporation assay; type: functional, organism-based
Method in brief: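 Erythrocytic P. falciparum NF54 (chloroquine-sensitive) was tested with a [³H]hypoxanthine incorporation read-out.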

[5] = Selectivity index, ratio of CC50 for rat L6 cells to IC50 for Trypanosoma brucei rhodesiense; type: functional
Method in brief: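 Selectivity index was calculated as L6 CC₅₀ divided by the T. b. rhodesiense IC₅₀, both from the Alamar blue assays.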

Mus musculus = assay: Acute toxicity in NMRI mouse infected with bloodstream form of Trypanosoma brucei rhodesiense STIB900 at 20 mg/kg, ip administered for 4 days; type: organism-based; design: dose 20 mg/kg, route intraperitoneal; settings: in vivo, 96 h
[6] = system: Trypanosoma brucei rhodesiense; assay: Antimicrobial activity against bloodstream form of Trypanosoma brucei rhodesiense STIB900 infected in acute HAT NMRI mouse model assessed as mean day of relapse at 50 mg/kg, po administered for 4 days; type: functional
[7] = system: Trypanosoma brucei rhodesiense; assay: Antimicrobial activity against bloodstream form of Trypanosoma brucei rhodesiense STIB900 infected in acute HAT NMRI mouse model assessed as mean day of relapse at 5 mg/kg, ip administered for 4 days; type: functional; settings: route intraperitoneal
Trypanosoma brucei = assay: Antimicrobial activity against Trypanosoma brucei GVR35 infected in NMRI mouse late stage model at 20 mg/kg, ip administered for 5 days; type: functional, organism-based; design: dose 20 mg/kg
[8] = Binding affinity to 5'-biotin-CATATATATCCCCATATATATG-3' hairpin DNA (unknown origin) after 5 mins by SPR analysis
Method in brief: (§2)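 SPR at 25 °C in MES buffer (10 mM MES, 1 mM EDTA, 100 mM NaCl, 0.005% P20, pH 6.25). Biotinylated hairpins were captured on streptavidin chips to about 400 RU, with a blank reference flow cell. A compound dilution series (from 5 mM stocks) was injected at 20 µL/min with 5 min association and 5 min dissociation. Surfaces were regenerated with 200 mM NaCl/10 mM NaOH. Equilibrium constants came from fits to a one- or two-site model.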

[9] = Binding affinity to 5'-biotin-CGAATTCGTCTCCGAATTCG-3' hairpin DNA (unknown origin) after 5 mins by SPR analysis; method in brief: as §2
[10] = Binding affinity to 5'-biotin-CGCGCGCGTTTTCGCGCGCG-3' hairpin DNA (unknown origin) hairpin DNA after 5 mins by SPR analysis; method in brief: as §2
[11] = Selectivity ratio of K for 5'-biotin-CGAATTCGTCTCCGAATTCG-3' hairpin DNA (unknown origin) to K for 5'-biotin-CATATATATCCCCATATATATG-3' hairpin DNA (unknown origin)

Compound | CC50 [1] [µM] | Time [2] [days] | Ratio CC50/IC50 [3] | IC50 [4] [µM] | IC50 (Plasmodium falciparum) [µM] | Ratio CC50/IC50 [5] | Activity (Mus musculus) | Time [6] [days] | Time [7] [days] | Activity (Trypanosoma brucei) | K [8] [×10⁵ /M] | K [9] [×10⁵ /M] | K [10] [×10⁵ /M] | Selectivity ratio [11]
CC(C)/N=C(\N)Nc1ccc(NC(=O)Nc2ccc(N/C(N)=N/C(C)C)cc2)cc1.Cl | 126 | 10 | 288 | 0.049 | 0.437 | 2571 | Toxic |  |  |  |  |  |  | 
Nc1nc(N)nc(Nc2ccc([As]3SCC(CO)S3)cc2)n1 (configuration not stated) [MELARSOPROL] |  |  |  |  |  | >1000 |  |  |  |  |  |  |  | 
N/C(=N\O)Nc1ccc(NC(=O)c2ccc(N/C(N)=N/O)cc2)cc1 | 100 |  |  | 4.88 | 3.58 |  |  |  |  |  |  |  |  | 
N/C(=N\OCc1ccccc1)Nc1ccc(NC(=O)c2ccc(N/C(N)=N/OCc3ccccc3)cc2)cc1 | 6.6 |  |  | 3.13 | 2.83 |  |  |  |  |  |  |  |  | 
CO/N=C(\N)Nc1ccc(NC(=O)c2ccc(N/C(N)=N/OC)cc2)cc1 | 141 |  |  | 56 | 7.49 |  |  |  |  |  |  |  |  | 
N=C(N)Nc1ccc(NC(=O)c2ccc(NC(=N)N)cc2)cc1 |  |  |  |  |  |  |  | >60 | >60 | inactive |  |  |  | 
CC/N=C(\N)Nc1ccc(NC(=O)Nc2ccc(N/C(N)=N/CC)cc2)cc1.Cl | 116 | 18.3 | 292 | 0.09 | 0.397 | 1289 | Toxic |  |  |  | 0.15 | 0.19 |  | 
C/N=C(\N)Nc1ccc(NC(=O)Nc2ccc(N/C(N)=N/C)cc2)cc1.Cl | 177 |  | 922 | 0.264 | 0.192 | 670 |  |  |  |  |  |  |  | 
CC(C)/N=C(\N)Nc1ccc(NC(=O)c2ccc(N/C(N)=N/C(C)C)cc2)cc1.Cl | 103 | >60 | 231 | 0.011 | 0.446 | 9364 |  |  |  |  | 4 | 9.8 | < 1 | 2.5
N/C(=N\OC1CCCCO1)Nc1ccc(NC(=O)c2ccc(N/C(N)=N/OC3CCCCO3)cc2)cc1 (configuration not stated) | 160 |  |  | 51.4 | 42.6 |  |  |  |  |  |  |  |  | 
C/N=C(\N)Nc1ccc(NC(=O)c2ccc(N/C(N)=N/C)cc2)cc1.Cl | 173 |  | 169 | 0.177 | 1.02 | 977 |  |  |  |  |  |  |  | 
CC/N=C(\N)Nc1ccc(NC(=O)c2ccc(N/C(N)=N/CC)cc2)cc1.Cl | 118 | >60 | 509 | 0.009 | 0.232 | 13111 |  |  |  |  | 5.2 | 8.1 | < 1 | 1.5
